From ChEMBL document CHEMBL3779838, “Inhibitory effect of flavonoids on human glutaminyl cyclase” (Bioorg Med Chem, 2016)

How the values were obtained:
[1] = biological target: T1, Glutaminyl-peptide cyclotransferase (Homo sapiens, UniProt Q16769); experiment: Inhibition of human recombinant glutaminyl cyclase expressed in Escherichia coli at 100 uM using H-Gln-Gln-H substrate measured for 15 mins by spectrophotometry relative to control
Target sequence in this assay (Q16769 29-361 limits assumed): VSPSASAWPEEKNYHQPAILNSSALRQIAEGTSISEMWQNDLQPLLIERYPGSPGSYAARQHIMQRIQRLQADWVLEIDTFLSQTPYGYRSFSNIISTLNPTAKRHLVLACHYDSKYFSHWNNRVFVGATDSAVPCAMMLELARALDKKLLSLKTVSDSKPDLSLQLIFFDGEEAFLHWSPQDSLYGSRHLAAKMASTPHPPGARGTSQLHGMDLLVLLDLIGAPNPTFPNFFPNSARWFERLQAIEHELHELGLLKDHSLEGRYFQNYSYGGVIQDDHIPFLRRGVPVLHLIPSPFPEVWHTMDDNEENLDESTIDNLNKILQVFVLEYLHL

[2] = biological target: T1, Glutaminyl-peptide cyclotransferase; experiment: Inhibition of human recombinant glutaminyl cyclase expressed in Escherichia coli using H-Gln-Gln-H substrate measured for 15 mins by spectrophotometry
Outline: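 Recombinant hQC expressed in E. coli is tested in a glutamic acid dehydrogenase-coupled reaction: 0–4 mM H-Gln-Gln-H, 30 units/ml GDH, 0.5 mM NADH/H+, 15 mM α-ketoglutaric acid, 0.05 M Tris–HCl pH 8.0. Inhibitor is added at several concentrations with the enzyme to start the reaction, and A340 loss is read over 15 min. IC50 is read graphically from log concentration vs % inhibition. Triplicate.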
Target sequence in this assay (Q16769 whole entry): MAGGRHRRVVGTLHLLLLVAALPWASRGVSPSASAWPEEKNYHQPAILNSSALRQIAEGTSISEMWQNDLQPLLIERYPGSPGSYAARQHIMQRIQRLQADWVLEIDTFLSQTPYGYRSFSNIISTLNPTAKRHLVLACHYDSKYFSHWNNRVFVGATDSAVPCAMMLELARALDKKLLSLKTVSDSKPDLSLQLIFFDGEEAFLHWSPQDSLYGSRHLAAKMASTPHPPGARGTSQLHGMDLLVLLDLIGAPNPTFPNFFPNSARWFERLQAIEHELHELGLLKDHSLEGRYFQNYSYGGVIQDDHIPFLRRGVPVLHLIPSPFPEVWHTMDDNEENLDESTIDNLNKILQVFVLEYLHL

For `COc1ccc(-c2cc(=O)c3ccc(O)cc3o2)cc1`, which inhibition [1] is on record?
The inhibition was 75.2%.

`O=c1cc(-c2ccc(O)cc2)oc2cc(O)cc(O)c12` was tested. Which inhibition [1] did it give?
Its inhibition is 75.2%.

`COc1ccc(-c2cc(=O)c3c(O)cc(O)cc3o2)c(OC)c1` was tested. Which inhibition [1] did it give?
The inhibition was 71.7%.

What does the source list for `O=c1cc(-c2ccc(O)cc2)oc2cc(O)ccc12`?
IC50 [2]: 45.2 µM; inhibition [1]: 71.8%
